Published values collected from several papers.

SMILES | assay | system | conditions | endpoint | result
CNC(C)Cc1ccc2nsnc2c1 (stereo not drawn) | metabolic stability | human, liver microsomes | 0.5 µM | microsomal CLint | 13.1 µL/min/mg
Cn1nccc1[C@]1(CNC(=O)c2ccc(F)c(F)c2-c2ccc(C(F)(F)F)cc2)NC(=O)NC1=O | HPLC |  | pH 7.5 | chromatographic logD | 2.3
COc1ccc2c(c1)[C@]13CCCC[C@@H]1[C@H](C2)N(C)CC3 | metabolic stability | Sprague-Dawley rat, hepatocytes | 0.5 µM, pH 7.4 | hepatocyte CLint | 97 µL/min/10⁶ cells
COc1ccsc1CNCC[C@@]1(c2ccccn2)CCOC2(CCCC2)C1 |  | human, plasma | intravenous, 1.5 mg, single dose, infusion | clearance | 721 mL/min
COc1ccc([C@@]23Oc4cc(OC)cc(OC)c4[C@@]24NC(C)=N[C@@]4(O)[C@H](C(=O)N(C)OC)[C@H]3c2ccccc2)cc1 | metabolic stability | rat, liver microsomes |  | microsomal CLint | 12.2 µL/min/mg
Cc1ncc2n1-c1ccc(Cl)cc1C(c1ccccc1F)=NC2 | metabolic stability | Sprague-Dawley rat, hepatocytes | 0.5 µM, pH 7.4 | hepatocyte CLint | 160 µL/min/10⁶ cells
O=C1NC(=O)[C@](CNC(=O)c2cnn(-c3ccccc3)n2)(C2CC2)N1 | HPLC |  | pH 7.5 | chromatographic logD | 1.8
CONC(=O)[C@H]1[C@@H](O)[C@@]2(O)c3c(OC)cc(OC)cc3O[C@@]2(c2ccc(OC)cc2)[C@@H]1c1ccccc1 | metabolic stability | rat, liver microsomes |  | microsomal CLint | 23.8 µL/min/mg
C[C@]12CC[C@H]3[C@@H](CCC4=CC(=O)CC[C@@]43C)[C@@H]1CC[C@@H]2O | metabolic stability | Sprague-Dawley rat, hepatocytes | 1 µM | hepatocyte CLint | 240 µL/min/10⁶ cells
